Test results published in ChEMBL document CHEMBL1143049, “Preparation, biological activity and endogenous occurrence of N6-benzyladenosines” (Bioorg Med Chem, 2007).

Experiments:
Triticum aestivum [1] = assay: Cytokinin activity in wheat assessed as retention of chlorophyll in excised wheat leaves at 0.1 umol/L relative to 6-Benzylaminopurine by senescence assay; format: functional
In short: (§1)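 Senescence assay measuring chlorophyll retention in excised wheat leaves. DMSO stocks brought to 10^-3 M with water, then diluted in assay medium to a final DMSO of at most 0.2%. Concentrations 10^-4 to 10^-8 M, quintuplicate, repeated at least three times. Response at the optimal concentration normalised to BAP optimum = 100.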

Amaranthus = assay: Cytokinin activity in Amaranthus cotyledons assessed as dark induction of betacyanin synthesis at 0.1 mmol/L relative to 6-Benzylaminopurine; format: functional
In short: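 Dark induction of betacyanin in excised Amaranthus cotyledons. DMSO stock brought to 10^-3 M in water, diluted into assay medium (DMSO ≤0.2%). Tested over 10^-4 to 10^-8 M, five replicates per concentration, assay repeated at least three times. Response at the optimal concentration expressed relative to BAP at its optimum (set to 100).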

Nicotiana tabacum [2] = assay: Cytokinin activity in tobacco assessed as stimulation of callus growth at 1 umol/L relative to 6-Benzylaminopurine; format: functional
In short: (§2)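 Stimulation of tobacco callus growth. Compounds dissolved in DMSO, brought to 10^-3 M in water and diluted into medium (DMSO ≤0.2%). Range 10^-4 to 10^-8 M, five replicates per concentration, at least three independent repeats. Activity at the optimal concentration given relative to BAP's optimal response, taken as 100.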

B16 = assay: Antitumor activity against mouse B16 cells after 72 hrs by Calcein AM assay; format: functional, cell-based; settings: B16, 72 h
In short: (§3)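 Cells grown in DMEM at 37 °C under 5% CO2. Compounds added after 12 h preincubation in 96-well plates, final 0.5-170 μM, with 0.6% final DMSO, then 72 h exposure. Viable cells stained with Calcein AM for 1 h and read at 485/538 nm. IC50 (concentration lethal to 50% of cells) taken from dose-response curves. Run in quadruplicate.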

CCRF-CEM = assay: Antitumor activity against human CEM cells after 72 hrs by Calcein AM assay; format: functional, cell-based; in short: as §3
[3] = Antitumor activity against human MCF cells after 72 hrs by Calcein AM assay; format: functional, cell-based; in short: as §3
K562 = assay: Antitumor activity against human K562 cells after 72 hrs by Calcein AM assay; format: functional, cell-based; settings: K562, 72 h; in short: as §3
HL-60 = assay: Antitumor activity against human HL60 cells after 72 hrs by Calcein AM assay; format: functional, cell-based; settings: HL-60, 72 h; in short: as §3
G-361 = assay: Antitumor activity against human G361 cells after 72 hrs by Calcein AM assay; format: functional, cell-based; settings: G-361, 72 h; in short: as §3
Nicotiana tabacum [4] = assay: Cytokinin activity in tobacco assessed as stimulation of callus growth at 0.1 mmol/L relative to 6-Benzylaminopurine; format: functional; in short: as §2
HOS = assay: Antitumor activity against human HOS cells after 72 hrs by Calcein AM assay; format: functional, cell-based; in short: as §3
Triticum aestivum [5] = assay: Cytokinin activity in wheat assessed as retention of chlorophyll in excised wheat leaves at 0.1 mmol/L relative to 6-Benzylaminopurine by senescence assay; format: functional; in short: as §1

IC50 (B16) | IC50 (CCRF-CEM) | IC50 [3] | IC50 (K562) | IC50 (HL-60) | IC50 (G-361) | IC50 (HOS) | Structure (SMILES) | Activity (Triticum aestivum [1]) | Activity (Amaranthus) | Activity (Nicotiana tabacum [2]) | Activity (Nicotiana tabacum [4]) | Activity (Triticum aestivum [5])
 |  |  |  |  |  |  | OC[C@H]1O[C@@H](n2cnc3c(NCc4ccc(O)c(O)c4)ncnc32)[C@H](O)[C@@H]1O | 17% | 8% | 4% |  | 
> 167 µM | 1.9 µM | > 167 µM | 16.5 µM | 15 µM | > 167 µM | > 167 µM | Cc1ccc(O)c(CNc2ncnc3c2ncn3[C@@H]2O[C@H](CO)[C@@H](O)[C@H]2O)c1 |  | 58% |  | 7% | 164%
